# Columns and labels:
# [1] = test system: Mus musculus; assay: Percent of animals (n=8) not exhibiting PTZ-induced ( Pentylentetrazol protection) seizures 10 min following a 10 mg/kg ip dose of steroid.; type: functional; details: route intraperitoneal
# Method in brief: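 Male NSA mice (15-20 g), n = 8. […] Mice watched 30 min for clonic seizure (forelimb clonus ≥3 s). Read-out is the percent of mice protected.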
# [2] = biological target: GABA-A receptor; anion channel; assay: In vitro inhibition of [35S]TBPS binding to gamma-aminobutyric-acid A receptor in rat brain cortical membranes in the presence of 5 uM GABA.; type: cell membranes, Membrane
# Method in brief: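 Rat cortical P2 membranes, washed in 200 mM NaCl/50 mM Na-K phosphate pH 7.4, incubated 90 min at room temperature with 2 nM [35S]TBPS, 5 µM GABA and test drug in DMSO (final 0.5%). Nonspecific binding taken with 2 µM unlabeled TBPS. Filtration, then scintillation counting. Partial vs full and one- vs two-component models chosen by F-test.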
# [3] = organism: Rattus norvegicus; assay: The maximum inhibitory potency was calculated by fitting [35S]TBPS inhibition data to a sigmoid function (rat brain cortical P2 membranes); type: functional
# Method in brief: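 Rat cortical P2 membranes washed in 200 mM NaCl/50 mM Na-K phosphate pH 7.4, incubated 90 min at room temperature with 2 nM [35S]TBPS, 5 µM GABA and test drug in DMSO (final 0.5%). Nonspecific binding defined with 2 µM unlabeled TBPS. Filtration, scintillation counting. Fits to one- or two-component, full or partial inhibition models chosen by F-test; IC50 and Imax as mean ± SEM of individual experiments.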
# [4] = biological target: T1, GABA-A receptor; alpha-1/beta-2/gamma-2 (Homo sapiens, UniProt P14867+P18507+P47870); assay: Steroid potentiation of 5% GABA responses in Xenopus oocytes expressing human alpha-1-beta-2-gamma-2L subunits of GABA-A receptor; type: functional, cell-based, Oocyte
# T1 sequence (P14867 whole entry): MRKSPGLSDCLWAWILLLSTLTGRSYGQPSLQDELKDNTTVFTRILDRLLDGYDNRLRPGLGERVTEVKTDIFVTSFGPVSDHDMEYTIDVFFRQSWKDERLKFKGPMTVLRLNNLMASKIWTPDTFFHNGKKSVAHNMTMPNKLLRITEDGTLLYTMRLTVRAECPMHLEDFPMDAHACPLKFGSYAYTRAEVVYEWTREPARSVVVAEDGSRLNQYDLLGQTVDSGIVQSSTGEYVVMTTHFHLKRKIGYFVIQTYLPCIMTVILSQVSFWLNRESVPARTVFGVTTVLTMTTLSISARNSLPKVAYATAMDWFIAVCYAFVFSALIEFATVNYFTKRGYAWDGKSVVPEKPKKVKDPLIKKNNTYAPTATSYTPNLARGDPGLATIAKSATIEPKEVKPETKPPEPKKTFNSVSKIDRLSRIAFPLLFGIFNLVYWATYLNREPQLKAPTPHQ
# T1 sequence (P47870 whole entry): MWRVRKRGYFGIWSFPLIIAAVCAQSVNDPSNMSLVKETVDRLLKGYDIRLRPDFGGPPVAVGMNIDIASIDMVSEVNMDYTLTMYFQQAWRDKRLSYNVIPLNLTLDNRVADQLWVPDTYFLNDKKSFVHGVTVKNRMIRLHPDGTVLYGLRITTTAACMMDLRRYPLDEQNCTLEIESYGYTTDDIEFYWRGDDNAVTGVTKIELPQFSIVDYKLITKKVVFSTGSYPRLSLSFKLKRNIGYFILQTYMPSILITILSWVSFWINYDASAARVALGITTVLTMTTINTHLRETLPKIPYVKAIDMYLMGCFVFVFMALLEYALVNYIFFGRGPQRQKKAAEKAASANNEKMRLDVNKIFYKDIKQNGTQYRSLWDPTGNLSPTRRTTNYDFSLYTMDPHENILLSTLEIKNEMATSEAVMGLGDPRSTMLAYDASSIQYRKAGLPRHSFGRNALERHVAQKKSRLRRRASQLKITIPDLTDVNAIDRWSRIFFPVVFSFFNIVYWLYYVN
# T1 sequence (P18507 whole entry): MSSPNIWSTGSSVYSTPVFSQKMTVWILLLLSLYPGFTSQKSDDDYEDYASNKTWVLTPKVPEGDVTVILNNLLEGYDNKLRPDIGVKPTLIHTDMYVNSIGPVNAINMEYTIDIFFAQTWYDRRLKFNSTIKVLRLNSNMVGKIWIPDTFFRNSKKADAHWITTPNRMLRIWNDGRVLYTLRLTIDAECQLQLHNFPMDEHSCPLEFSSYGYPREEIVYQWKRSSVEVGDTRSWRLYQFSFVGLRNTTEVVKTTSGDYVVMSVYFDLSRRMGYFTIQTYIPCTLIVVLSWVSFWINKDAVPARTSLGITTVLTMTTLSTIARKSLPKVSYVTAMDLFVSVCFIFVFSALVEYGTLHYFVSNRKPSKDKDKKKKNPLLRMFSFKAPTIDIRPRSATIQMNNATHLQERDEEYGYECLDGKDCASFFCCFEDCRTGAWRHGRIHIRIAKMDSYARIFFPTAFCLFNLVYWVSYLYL
# Method in brief: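 Xenopus oocytes injected with α1, β2, γ2L cRNAs (~1 ng each). Two-electrode voltage clamp at -70 mV in frog Ringer's, pH 7.4. GABA set to give about 5% of the maximal (1 mM GABA) current. Steroid stocks in DMSO diluted into Ringer's, DMSO 0.3%. Modulation is potentiation plus any direct steroid current, fitted to a four-parameter logistic. Mean ± SEM.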
# [5] = biological target: GABA-A receptor; alpha-1/beta-2/gamma-2 (Homo sapiens) (UniProt P14867+P47870+P18507); assay: Efficacy as fractional response (FR) relative to GABA maximum current elicited in the Xenopus oocytes; type: functional, cell-based; details: Oocyte
# Method in brief: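 Xenopus oocytes expressing α1β2γ2L GABAA receptors (~1 ng each cRNA), two-electrode voltage clamp at -70 mV in frog Ringer's pH 7.4. GABA set to give ~5% of maximal current (1 mM GABA). Steroid co-applied with 0.3% DMSO. Response taken as potentiation plus any direct current, expressed as a fraction of GABA maximum, fit to a four-parameter logistic.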
# [6] = Slope value was determined
Compound,PTZ protection [1] [%],IC50 [2] [nM],Imax [3] [%],EC50 [4] [nM],Efficacy [5],Slope [6]
CCN(CC)C(=O)c1ccc(C#C[C@@]2(O)CC[C@@]3(C)[C@H](CC[C@@H]4[C@@H]3CC[C@]3(C)[C@@H](C(C)=O)CC[C@@H]43)C2)cc1,13,93,91,,,
CC(=O)[C@H]1CC[C@H]2[C@@H]3CC[C@@H]4C[C@@](O)(CCc5ccccc5)CC[C@]4(C)[C@H]3CC[C@]12C,0,150,102,,,
CC(=O)[C@H]1CC[C@H]2[C@@H]3CC[C@@H]4C[C@@](O)(C#Cc5ccc6c(c5)OCO6)CC[C@]4(C)[C@H]3CC[C@]12C,13,68,93,,,
CC(=O)[C@H]1CC[C@H]2[C@@H]3CC[C@@H]4C[C@@](O)(C#Cc5ccc([N+](=O)[O-])cc5)CC[C@]4(C)[C@H]3CC[C@]12C,13,42,98,,,
CC(=O)[C@H]1CC[C@H]2[C@@H]3CC[C@@H]4C[C@@](O)(C#Cc5ccc(C(N)=O)cc5)CC[C@]4(C)[C@H]3CC[C@]12C,13,1800,96,,,
CC(=O)[C@H]1CC[C@H]2[C@@H]3CC[C@@H]4C[C@@](O)(C#Cc5ccc(O)cc5)CC[C@]4(C)[C@H]3CC[C@]12C,0,2300,100,> 1000,,
CC(=O)[C@H]1CC[C@H]2[C@@H]3CC[C@@H]4C[C@@](O)(Cc5ccccc5)CC[C@]4(C)[C@H]3CC[C@]12C,38,110,101,,,
CC(=O)[C@H]1CC[C@H]2[C@@H]3CC[C@@H]4C[C@@](O)(C#Cc5ccccc5)CC[C@]4(C)[C@H]3CC[C@]12C,25,100,100,,,
CC(=O)[C@H]1CC[C@H]2[C@@H]3CC[C@@H]4C[C@@](O)(CCCc5ccccc5)CC[C@]4(C)[C@H]3CC[C@]12C,13,190,91,,,
CC(=O)[C@H]1CC[C@H]2[C@@H]3CC[C@@H]4C[C@](C)(O)CC[C@]4(C)[C@H]3CC[C@]12C,,37,,,,
CCOC(=O)c1ccc(C#C[C@@]2(O)CC[C@H]3[C@H](CC[C@@H]4[C@@H]3CC[C@]3(C)[C@@H](C(C)=O)CC[C@@H]43)C2)cc1,13,26,94,,,
CC(=O)[C@H]1CC[C@H]2[C@@H]3CC[C@@H]4C[C@@](O)(C#Cc5ccc(C)cc5)CC[C@]4(C)[C@H]3CC[C@]12C,50,83,84,,,
COc1ccccc1C#C[C@@]1(O)CC[C@@]2(C)[C@H](CC[C@@H]3[C@@H]2CC[C@]2(C)[C@@H](C(C)=O)CC[C@@H]32)C1,0,170,89,,,
CC(=O)[C@H]1CC[C@H]2[C@@H]3CC[C@@H]4C[C@@](O)(c5ccccc5)CC[C@]4(C)[C@H]3CC[C@]12C,25,380,89,,,
CCOC(=O)c1ccc(C#C[C@@]2(O)CC[C@@]3(C)[C@H](CC[C@@H]4[C@@H]3CC[C@]3(C)[C@@H](C(C)=O)CC[C@@H]43)C2)cc1,19,12,97,,,
CC(=O)[C@H]1CC[C@H]2[C@@H]3CC[C@@H]4C[C@@](O)(C#Cc5ccc(N(C)C)cc5)CC[C@]4(C)[C@H]3CC[C@]12C,50,40,78,18,0.76,1.1
CC(=O)[C@H]1CC[C@H]2[C@@H]3CC[C@@H]4C[C@@](O)(C#Cc5cccc(O)c5)CC[C@]4(C)[C@H]3CC[C@]12C,0,420,100,,,
COc1ccc(C#C[C@@]2(O)CC[C@@]3(C)[C@H](CC[C@@H]4[C@@H]3CC[C@]3(C)[C@@H](C(C)=O)CC[C@@H]43)C2)cc1OC,13,290,102,,,
CC(=O)[C@H]1CC[C@H]2[C@@H]3CC[C@@H]4C[C@@](O)(C#Cc5ccc(Cl)cc5)CC[C@]4(C)[C@H]3CC[C@]12C,0,70,88,,,
CC(=O)[C@H]1CC[C@H]2[C@@H]3CC[C@@H]4C[C@@](O)(C#Cc5ccc(C(=O)c6ccccc6)cc5)CC[C@]4(C)[C@H]3CC[C@]12C,38,55,96,,,
CC(=O)[C@H]1CC[C@H]2[C@@H]3CC[C@@H]4C[C@@](O)(C#Cc5ccc(C#N)cc5)CC[C@]4(C)[C@H]3CC[C@]12C,44,60,85,,,
CC(=O)[C@H]1CC[C@H]2[C@@H]3CC[C@@H]4C[C@@](O)(C#Cc5ccc(C(F)(F)F)cc5)CC[C@]4(C)[C@H]3CC[C@]12C,0,56,88,,,
COc1ccc(C#C[C@@]2(O)CC[C@@]3(C)[C@H](CC[C@@H]4[C@@H]3CC[C@]3(C)[C@@H](C(C)=O)CC[C@@H]43)C2)cc1,25,42,84,,,
CC(=O)[C@H]1CC[C@H]2[C@@H]3CC[C@@H]4C[C@@](O)(C#Cc5ccc(-c6ccccc6)cc5)CC[C@]4(C)[C@H]3CC[C@]12C,0,54,90,,,
C#C[C@@]1(O)CC[C@@]2(C)[C@H](CC[C@@H]3[C@@H]2CC[C@]2(C)[C@@H](C(C)=O)CC[C@@H]32)C1,,39,,,,

# From ChEMBL document CHEMBL1130204, “3 alpha-Hydroxy-3 beta-(phenylethynyl)-5 beta-pregnan-20-ones: synthesis and pharmacological activity of neuroactive steroids with high affinity for GABAA receptors” (J Med Chem, 1997)
